{"source": "ChEMBL document CHEMBL3612001", "about": "“Design and discovery of 2-(4-(1H-tetrazol-5-yl)-1H-pyrazol-1-yl)-4-(4-phenyl)thiazole derivatives as cardiotonic agents via inhibition of PDE3” (Bioorg Med Chem, 2015)", "key": {"[1]": {"tested_on": "Mus musculus", "assay": "Toxicity in Swiss albino mouse assessed as changes in ALP level at 1 mg/kg, po dosed once orally for 28 days (reference value: 132.4 +/- 6.26 U/L)", "type": "organism-based", "conditions": "in vivo, 672 h"}, "[2]": {"tested_on": "Mus musculus", "assay": "Toxicity in Swiss albino mouse assessed as changes in cholesterol level at 0.1 mg/kg, po dosed once orally for 28 days (reference value: 138.43 +/- 1.52 mg/dL)", "type": "organism-based", "conditions": "in vivo, 672 h"}, "[3]": {"tested_on": "Mus musculus", "assay": "Toxicity in Swiss albino mouse assessed as changes in total protein level at 100 mg/kg, po dosed once orally for 28 days (reference value: 3.45 +/- 0.45 […])", "type": "organism-based", "conditions": "in vivo, 672 h"}, "[4]": {"tested_on": "Mus musculus", "assay": "Toxicity in Swiss albino mouse assessed as changes in albumin level at 0.1 mg/kg, po dosed once orally for 28 days (reference value: 2.78 +/- 1.82 g/dL)", "type": "organism-based", "conditions": "in vivo, 672 h"}, "[5]": {"tested_on": "Mus musculus", "assay": "Toxicity in Swiss albino mouse assessed as changes in SGOT level at 0.1 mg/kg, po dosed once orally for 28 days (reference value: 112.7 +/- 10.6 U/L)", "type": "organism-based", "conditions": "in vivo, 672 h"}, "[6]": {"tested_on": "Mus musculus", "assay": "Toxicity in Swiss albino mouse assessed as changes in ALP level at 10 mg/kg, po dosed once orally for 28 days (reference value: 132.4 +/- 6.26 U/L)", "type": "organism-based", "conditions": "in vivo, 672 h"}, "[7]": {"tested_on": "Cardiac atrium", "assay": "Cardiotonic activity in reserpine-pretreated and spontaneously beating rat atria assessed as inotropic activity by measuring contractile force at 100 uM (reference value: 100%)", "type": "functional", "outline": "(§1)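 Male Wistar rats (250–350 g) given reserpine 5 mg/kg ip 24 h before euthanasia under thiopental 80 mg/kg ip. Whole atria mounted in Krebs–Henseleit (95% O2/5% CO2, 35–37 °C, pH 7.35–7.45) at ~0.5 g resting tension, equilibrated 40–50 min. Used only if unresponsive to tyramine 1.5 μM. Compound added cumulatively (1–100 μM). Isometric force and rate recorded, six atria per compound.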"}, "[8]": {"tested_on": "Mus musculus", "assay": "Toxicity in Swiss albino mouse assessed as changes in cholesterol level at 10 mg/kg, po dosed once orally for 28 days (reference value: 138.43 +/- 1.52 mg/dL)", "type": "organism-based", "conditions": "in vivo, 672 h"}, "[9]": {"tested_on": "Mus musculus", "assay": "Toxicity in Swiss albino mouse assessed as changes in total protein level at 10 mg/kg, po dosed once orally for 28 days (reference value: 3.45 +/- 0.45 […])", "type": "organism-based", "conditions": "in vivo, 672 h"}, "[10]": {"tested_on": "Mus musculus", "assay": "Toxicity in Swiss albino mouse assessed as changes in absolute and relative organ weight at 100 mg/kg, po dosed once orally for 28 days", "type": "organism-based", "conditions": "in vivo, 672 h", "outline": "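Sub-acute oral study in Swiss albino mice, 20–25 g, 3 male + 3 female per group, 7-day acclimatisation, 22 ± 5 °C, 12 h light/dark cycle, standard feed and water ad libitum. Compound dissolved in DMSO, suspended in 0.7% CMC, given orally once daily for 28 days at 0.1, 1, 10 or 100 mg/kg, against vehicle controls. Animals observed throughout; gross pathology with absolute and relative organ weights at end; n = 6.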"}, "[11]": {"tested_on": "Mus musculus", "assay": "Toxicity in Swiss albino mouse assessed as changes in SGOT level at 1 mg/kg, po dosed once orally for 28 days (reference value: 112.7 +/- 10.6 U/L)", "type": "organism-based", "conditions": "in vivo, 672 h"}, "[12]": {"target": "cGMP-inhibited 3',5'-cyclic phosphodiesterase 3B (Homo sapiens, UniProt Q13370)", "sequence (Q13370 whole entry)": "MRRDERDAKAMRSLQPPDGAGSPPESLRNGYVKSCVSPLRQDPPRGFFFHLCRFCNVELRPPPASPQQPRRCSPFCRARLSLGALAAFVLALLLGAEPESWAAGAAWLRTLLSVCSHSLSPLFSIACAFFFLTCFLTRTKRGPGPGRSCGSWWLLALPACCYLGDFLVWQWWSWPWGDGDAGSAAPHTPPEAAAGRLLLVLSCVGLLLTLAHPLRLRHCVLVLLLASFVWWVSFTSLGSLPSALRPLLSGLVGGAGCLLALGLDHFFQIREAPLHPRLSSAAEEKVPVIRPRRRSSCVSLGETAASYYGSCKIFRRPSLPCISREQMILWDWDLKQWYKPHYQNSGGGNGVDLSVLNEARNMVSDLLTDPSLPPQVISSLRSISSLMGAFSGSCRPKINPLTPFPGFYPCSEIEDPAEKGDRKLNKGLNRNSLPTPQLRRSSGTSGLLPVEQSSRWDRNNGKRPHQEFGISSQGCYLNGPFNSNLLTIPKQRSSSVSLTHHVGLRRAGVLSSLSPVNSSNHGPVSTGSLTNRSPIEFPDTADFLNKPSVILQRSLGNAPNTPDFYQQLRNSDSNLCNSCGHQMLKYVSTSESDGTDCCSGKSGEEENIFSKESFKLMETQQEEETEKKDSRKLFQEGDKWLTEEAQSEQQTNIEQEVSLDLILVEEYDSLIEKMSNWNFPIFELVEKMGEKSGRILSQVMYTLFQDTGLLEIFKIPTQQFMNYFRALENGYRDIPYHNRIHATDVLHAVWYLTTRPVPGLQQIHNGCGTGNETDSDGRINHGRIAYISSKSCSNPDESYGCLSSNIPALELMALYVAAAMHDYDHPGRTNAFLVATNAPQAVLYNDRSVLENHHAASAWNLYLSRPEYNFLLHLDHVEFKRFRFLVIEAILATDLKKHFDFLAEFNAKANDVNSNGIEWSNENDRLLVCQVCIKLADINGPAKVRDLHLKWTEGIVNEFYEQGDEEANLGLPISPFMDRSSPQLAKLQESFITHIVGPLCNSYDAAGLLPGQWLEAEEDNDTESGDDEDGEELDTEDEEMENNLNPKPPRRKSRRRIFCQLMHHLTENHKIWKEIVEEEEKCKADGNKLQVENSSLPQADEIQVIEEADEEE", "assay": "Inhibition of human PDE3B using FAM-cAMP by fluorescence polarization assay", "outline": "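IMAP fluorescence polarization assay. 1 ng PDE3A or PDE3B with 100 nM FAM-cAMP in reaction buffer, 60 min at room temperature, then binding reagent (1:600) for 60 min. Read at ex 485/em 528 nm, duplicates. Activity scaled between no-enzyme FP (0%) and highest FP (100%). IC50 from sigmoidal fit over 0.01–100 µM.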"}, "[13]": {"tested_on": "Mus musculus", "assay": "Toxicity in Swiss albino mouse assessed as changes in cholesterol level at 100 mg/kg, po dosed once orally for 28 days (reference value: 138.43 +/- 1.52 mg/dL)", "type": "organism-based", "conditions": "in vivo, 672 h"}, "[14]": {"tested_on": "Mus musculus", "assay": "Toxicity in Swiss albino mouse assessed as changes in SGOT level at 100 mg/kg, po dosed once orally for 28 days (reference value: 112.7 +/- 10.6 U/L)", "type": "organism-based", "conditions": "in vivo, 672 h"}, "[15]": {"tested_on": "Mus musculus", "assay": "Toxicity in Swiss albino mouse assessed as changes in triglycerides level at 0.1 mg/kg, po dosed once orally for 28 days (reference value: 263.69 +/- 3.38 mg/dL)", "type": "organism-based", "conditions": "in vivo, 672 h"}, "[16]": {"tested_on": "Mus musculus", "assay": "Toxicity in Swiss albino mouse assessed as changes in ALP level at 0.1 mg/kg, po dosed once orally for 28 days (reference value: 132.4 +/- 6.26 U/L)", "type": "organism-based", "conditions": "in vivo, 672 h"}, "[17]": {"tested_on": "Mus musculus", "assay": "Toxicity in Swiss albino mouse assessed as changes in body weight at 10 mg/kg, po dosed once orally for 28 days (reference value: 31.2 +/- 1.6g)", "type": "organism-based", "conditions": "in vivo, 672 h"}, "[18]": {"tested_on": "Mus musculus", "assay": "Toxicity in Swiss albino mouse assessed as changes in body weight at 0.1 mg/kg, po dosed once orally for 28 days (reference value: 31.2 +/- 1.6g)", "type": "organism-based", "conditions": "in vivo, 672 h"}, "[19]": {"tested_on": "Mus musculus", "assay": "Toxicity in Swiss albino mouse assessed as changes in body weight at 1 mg/kg, po dosed once orally for 28 days (reference value: 31.2 +/- 1.6g)", "type": "organism-based", "conditions": "in vivo, 672 h"}, "[20]": {"tested_on": "Mus musculus", "assay": "Toxicity in Swiss albino mouse up to 1000 mg/kg, po dosed as single acute dose", "type": "organism-based", "conditions": "in vivo"}, "[21]": {"tested_on": "Mus musculus", "assay": "Toxicity in Swiss albino mouse assessed as changes in creatinine level at 100 mg/kg, po dosed once orally for 28 days (reference value: 0.04 +/- 0.37 mg/dL)", "type": "organism-based", "conditions": "in vivo, 672 h"}, "[22]": {"tested_on": "Cardiac atrium", "assay": "Toxic cardiotonic activity in reserpine-pretreated and spontaneously beating rat atria assessed as chronotropic activity by measuring contractile frequency rate at 1 uM (reference value: 100%)", "type": "toxicity", "outline": "as §1"}, "[23]": {"tested_on": "Mus musculus", "assay": "Toxicity in Swiss albino mouse assessed as changes in triglycerides level at 10 mg/kg, po dosed once orally for 28 days (reference value: 263.69 +/- 3.38 mg/dL)", "type": "organism-based", "conditions": "in vivo, 672 h"}, "[24]": {"tested_on": "Mus musculus", "assay": "Toxicity in Swiss albino mouse assessed as changes in total protein level at 1 mg/kg, po dosed once orally for 28 days (reference value: 3.45 +/- 0.45 […])", "type": "organism-based", "conditions": "in vivo, 672 h"}, "[25]": {"tested_on": "Cardiac atrium", "assay": "Toxic cardiotonic activity in reserpine-pretreated and spontaneously beating rat atria assessed as chronotropic activity by measuring contractile frequency rate at 100 uM (reference value: 100%)", "type": "toxicity", "outline": "as §1"}, "[26]": {"tested_on": "Mus musculus", "assay": "Toxicity in Swiss albino mouse assessed as changes in albumin level at 10 mg/kg, po dosed once orally for 28 days (reference value: 2.78 +/- 1.82 g/dL)", "type": "organism-based", "conditions": "in vivo, 672 h"}}}
{"smiles": "Fc1ccc(-c2csc(-n3cc(-c4nnn[nH]4)cn3)n2)cc1", "values": [{"measurement": "Activity", "setting": "[1]", "result": 136.6, "unit": "U/L"}, {"measurement": "Activity", "setting": "[2]", "result": 125.66, "unit": "mg/dL"}, {"measurement": "Activity", "setting": "[3]", "result": 4.54, "unit": "g/dL"}, {"measurement": "Activity", "setting": "[4]", "result": 2.89, "unit": "g/dL"}, {"measurement": "Activity", "setting": "[5]", "result": 107.8, "unit": "U/L"}, {"measurement": "Activity", "setting": "[6]", "result": 133.3, "unit": "U/L"}, {"measurement": "Activity", "setting": "[7]", "result": 163, "unit": "%"}, {"measurement": "Activity", "setting": "[8]", "result": 135.4, "unit": "mg/dL"}, {"measurement": "Activity", "setting": "[9]", "result": 4.12, "unit": "g/dL"}, {"measurement": "Activity", "setting": "[10]", "result": "Non-toxic"}, {"measurement": "Activity", "setting": "[11]", "result": 109.8, "unit": "U/L"}, {"measurement": "IC50", "setting": "[12]", "result": 2.34, "unit": "µM"}, {"measurement": "Activity", "setting": "[13]", "result": 134.3, "unit": "mg/dL"}, {"measurement": "Activity", "setting": "[14]", "result": 111.6, "unit": "U/L"}, {"measurement": "Activity", "setting": "[15]", "result": 254.1, "unit": "mg/dL"}, {"measurement": "Activity", "setting": "[16]", "result": 135.5, "unit": "U/L"}, {"measurement": "Activity", "setting": "[17]", "result": 32.62, "unit": "g"}, {"measurement": "Activity", "setting": "[18]", "result": 29.28, "unit": "g"}, {"measurement": "Activity", "setting": "[19]", "result": 28.04, "unit": "g"}, {"measurement": "Activity", "setting": "[20]", "result": "Non-toxic"}, {"measurement": "Activity", "setting": "[21]", "result": 0.05, "unit": "mg/dL"}, {"measurement": "Activity", "setting": "[22]", "result": 108, "unit": "%"}, {"measurement": "Activity", "setting": "[23]", "result": 251.86, "unit": "mg/dL"}, {"measurement": "Activity", "setting": "[24]", "result": 3.64, "unit": "g/dL"}, {"measurement": "Activity", "setting": "[25]", "result": 123, "unit": "%"}, {"measurement": "Activity", "setting": "[26]", "result": 2.57, "unit": "g/dL"}]}
